According to publication PMC5625158 (Pharmacology Research & Perspectives, 2017):

Experiments:
liver and lung fibrosis = details: ref Henderson et al. 2013; cited from earlier work
obese ZSF1 rats [1] = assay: Kidney histology in ZSF1 rats; assay type: in vivo, rat
Outline: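 At study end, both kidneys were formalin-fixed, paraffin-embedded and stained with H&E, PAS and Masson's trichrome for light microscopy. Tubular, interstitial, vascular and glomerular changes were graded 0–5 (normal to severe). Collagen deposition was graded 0–5 by blue-stained area size and intensity. Group sizes were n = 8 lean and n = 12 per obese group, with 28 weeks of diet dosing.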

obese ZSF1 rats [2] = assay: Renal function in obese ZSF1 rat diabetic nephropathy model; assay type: in vivo; details: for Urinary protein/creatinine ratio (UPCR): 28 weeks
[3] = system: men with hormone‐refractory prostate cancer and bone metastases; details: ref Rosenthal et al. 2010; cited from earlier work
obese ZSF1 rats [4] = assay: Kidney fibrosis marker gene expression by RT-PCR in ZSF1 rats; assay type: in vivo, rat; details: dose not given
Outline: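 Kidney cortex was snap-frozen, homogenized in TRIzol and column-purified for RNA. A 2 µg RNA sample was reverse-transcribed, and rat TaqMan probes were used for qPCR. Ct values were normalized to the geomean of POLR2A and B2M and quantified by the 2^-ΔΔCT method relative to the obese vehicle group. Treatment was in diet for 28 weeks (n = 12 per obese group).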

αvβ3 = αvβ3 (Homo sapiens, UniProt P05106+P06756); details: ref Hutchinson et al. 2003; cited from earlier work
Sequence of αvβ3 (P06756 31-992 limits assumed): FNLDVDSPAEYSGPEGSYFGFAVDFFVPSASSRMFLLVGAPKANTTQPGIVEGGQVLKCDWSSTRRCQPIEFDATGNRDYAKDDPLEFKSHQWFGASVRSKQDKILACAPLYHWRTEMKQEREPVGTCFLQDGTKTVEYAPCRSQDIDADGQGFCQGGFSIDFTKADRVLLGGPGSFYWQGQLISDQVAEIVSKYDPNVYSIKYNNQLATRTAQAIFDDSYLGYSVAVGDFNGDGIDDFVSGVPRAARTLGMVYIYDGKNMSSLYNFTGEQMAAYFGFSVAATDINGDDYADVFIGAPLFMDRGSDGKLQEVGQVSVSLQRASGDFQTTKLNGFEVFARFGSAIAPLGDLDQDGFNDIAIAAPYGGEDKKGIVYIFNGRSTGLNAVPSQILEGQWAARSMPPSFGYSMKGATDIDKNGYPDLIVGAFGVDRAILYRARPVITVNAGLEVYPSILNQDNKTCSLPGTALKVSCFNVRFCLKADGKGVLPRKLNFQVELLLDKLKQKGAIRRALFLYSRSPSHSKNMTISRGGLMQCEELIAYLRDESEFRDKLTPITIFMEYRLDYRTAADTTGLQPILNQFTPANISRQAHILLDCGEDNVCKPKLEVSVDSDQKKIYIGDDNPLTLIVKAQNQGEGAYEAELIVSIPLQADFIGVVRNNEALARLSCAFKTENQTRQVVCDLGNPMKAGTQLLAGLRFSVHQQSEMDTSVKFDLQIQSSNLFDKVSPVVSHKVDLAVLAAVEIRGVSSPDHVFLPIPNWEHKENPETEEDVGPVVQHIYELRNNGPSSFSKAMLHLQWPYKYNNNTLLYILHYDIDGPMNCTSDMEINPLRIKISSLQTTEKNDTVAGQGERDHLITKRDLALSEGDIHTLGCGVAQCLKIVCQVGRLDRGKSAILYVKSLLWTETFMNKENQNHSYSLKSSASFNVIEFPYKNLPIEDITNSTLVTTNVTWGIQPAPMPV
Sequence of αvβ3 (P05106 27-718 limits assumed): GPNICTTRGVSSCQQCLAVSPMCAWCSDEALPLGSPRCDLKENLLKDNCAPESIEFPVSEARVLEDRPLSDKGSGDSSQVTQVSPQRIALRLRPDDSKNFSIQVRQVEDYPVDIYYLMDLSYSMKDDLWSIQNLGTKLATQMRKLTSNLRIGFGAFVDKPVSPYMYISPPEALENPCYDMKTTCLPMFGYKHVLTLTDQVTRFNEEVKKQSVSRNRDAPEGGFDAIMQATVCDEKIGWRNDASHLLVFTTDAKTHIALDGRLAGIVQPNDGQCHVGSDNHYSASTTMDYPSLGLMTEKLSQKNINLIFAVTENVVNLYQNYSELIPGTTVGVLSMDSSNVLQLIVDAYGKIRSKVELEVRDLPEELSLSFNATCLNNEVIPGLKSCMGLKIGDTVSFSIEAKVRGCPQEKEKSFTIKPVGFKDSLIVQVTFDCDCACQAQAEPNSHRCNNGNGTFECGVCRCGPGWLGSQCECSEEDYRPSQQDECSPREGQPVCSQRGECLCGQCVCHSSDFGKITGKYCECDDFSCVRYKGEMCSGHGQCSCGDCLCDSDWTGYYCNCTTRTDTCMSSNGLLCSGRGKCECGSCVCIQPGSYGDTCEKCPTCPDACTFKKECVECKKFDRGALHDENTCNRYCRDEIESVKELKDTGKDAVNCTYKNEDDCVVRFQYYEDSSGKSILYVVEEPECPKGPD

[5] = system: α1β1, α2β1, α3β1, α4β1, α6β1, α9β1, α10β1, α11β1, and αIIbβ3 integrins; assay: Thermal shift assay; assay type: binding, Human; details: Twenty μM MK‐0429
Outline: (§1)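 Differential scanning fluorimetry was run on a real-time PCR instrument. Recombinant integrins (the α1β1–αIIbβ3 panel was recombinant human) were reconstituted in assay buffer with Sypro orange, and test compound was added at 20 µM. ΔTm was calculated against a DMSO control. Runs were in triplicate across three independent experiments.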

αvβx integrins = assay: Thermal shift assay, αvβx integrins; assay type: binding; details: Fig. S1B
Outline: as §1

[6] = system: Human primary kidney fibroblasts (HPKF); assay: Kidney fibroblast fibrosis assay; assay type: cell-based
Outline: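 Primary human kidney fibroblasts were grown on collagen I-coated plates at 37°C in 5% CO2 and serum-starved overnight. They were then given various concentrations of test compound for 24 h. In TGF-β arms, compound was added 1 h before recombinant human TGF-β1 (5 ng/mL final, 24 h). Marker mRNA was measured by RNA extraction, reverse transcription and real-time PCR.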

[7] = Body weight, food and water intake in ZSF1 rats; assay type: in vivo, rat; details: data not shown
Outline: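 Male obese ZSF1 rats received the test compound in a medicated chow diet from 16 weeks of age for 28 weeks. Before each collection they were acclimated for at least 3 days to single housing in metabolic cages. Body weight and food and water consumption were recorded at every urine and blood collection, at weeks −2, 1, 2, 4, 6, 8, 12, 16, 21, 24 and 28.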

[8] = system: osteoplastic bone resorption; details: ref Hutchinson et al. 2003; cited from earlier work
[9] = system: postmenopausal women with osteoporosis; details: cited from earlier work
obese ZSF1 rats [10] = assay: Kidney collagen I and III protein by immunohistochemistry in ZSF1 rats; assay type: in vivo, rat; details: 400 mg/kg/day, versus obese vehicle
Outline: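 Kidneys were taken at study end, formalin-fixed and paraffin-embedded, then deparaffinized and rehydrated. Sections were stained with rabbit polyclonal anti-collagen I (2 ug/mL) or anti-collagen III (3 ug/mL), developed with an HRP-polymer kit and counterstained with hematoxylin. Whole slides were scanned at 20x, and positive stain area was quantified by a colour-deconvolution algorithm. Dosing was in diet for 28 weeks.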

human podocytes = assay: Podocyte cell viability; assay type: cell-based; details: 48 h treatment, unpublished data
platelet aggregation = details: ref Hutchinson et al. 2003; cited from earlier work

For CC(C)(C)c1cc(Br)cc([C@H](CC(=O)O)NC(=O)CNC(=O)c2cc(O)cc(NC3=NCC(O)CN3)c2)c1 (some centres unmarked) [CWHM12], the “Liver and lung fibrosis” value (liver and lung fibrosis) is listed as “attenuated”.
For CCOC(=O)[C@H](CCc1ccccc1)N[C@@H](C)C(=O)N1CCC[C@H]1C(=O)O [Enalapril, enalapril], the “Kidney fibrosis score (Masson's trichrome)” value (obese ZSF1 rats [1]; 10 mg/kg/day, 28 weeks, versus obese vehicle) was “significantly decreased”, the “Urinary protein/creatinine ratio (UPCR)” value (obese ZSF1 rats [2]; 10 mg/kg/day in diet) was “significantly decreased” and the “Glomerular filtration rate (GFR)” value (obese ZSF1 rats [2]; enalapril 10 mg/kg/day in diet) was “improvement”.
For COc1ccc([C@H](CC(=O)O)N2CCN(CCCc3ccc4c(n3)NCCC4)C2=O)cn1 [MK‐0429], the Glomerular injury score (obese ZSF1 rats [1]; 0–5 scale, data not shown) is listed as “no significant effect”, the Tubular injury score (obese ZSF1 rats [1]; 0–5 scale, data not shown) is listed as “no significant effect” and the Bone turnover [3] is listed as “significantly reduced”. The “αSMA mRNA expression, kidney” value (obese ZSF1 rats [4]) was “significantly decreased”, the αvβ3 ligand binding (αvβ3) was “inhibits” and the “Binding to other integrins (thermal shift assay)” value [5] was “does not bind and No”. For the same compound, the “Shift of melting temperatures of αvβx integrins” value (αvβx integrins) was “dramatic shift”, the “Expression of Collagen type I alpha‐1 chain (Col IA1)” value ([6]; HPKF ± TGF‐β) was “partially inhibited” and the “Expression of connective tissue growth factor (CTGF)” value ([6]; HPKF ± TGF‐β) was “strongly suppressed”. The “Expression of α‐smooth muscle actin (αSMA)” value ([6]; HPKF ± TGF‐β) was “partially inhibited”, the IC50 ([6]; read-out: Inhibition of PAI‐1 gene expression IC50, HPKF, absence of TGF‐β, 24 h) was 56.5 nM and the Body weight [7] was “no significant effects”. For the same compound, the Food intake [7] was “no significant effects”, the Water intake [7] was “no significant effects” and the Osteoplastic bone resorption [8] was “inhibits”. The “Urinary protein/creatinine ratio (UPCR)” value (obese ZSF1 rats [2]; 400 mg/kg/day in diet) was “significantly later onset in its effects to reduce”, the “Bone mineral density at spine and hip (multiple endpoints)” value ([9]; phase II, postmenopausal women with osteoporosis, ref Murphy et al. 2005) was “improvement” and the “Tolerability in Phase II trials” value ([9]; ref Hutchinson et al. 2003, Coleman et al. 2004, Murphy et al. 2005, Rosenthal et al. 2010) was “well tolerated”. For the same compound, the “Decrease of Type I collagen positive stain (% of area), kidney IHC” value (obese ZSF1 rats [10]) was “significantly decreased”, the “Decrease of Type III collagen positive stain (% of area), kidney IHC” value (obese ZSF1 rats [10]) was “significantly decreased” and the “Effect on cell viability” value (human podocytes) was “without affecting cell viability”. The “Activity in platelet aggregation assay” value (platelet aggregation) was “inactive”.
